Hit rate of the full screen: of about 330,000 compounds, about 1,100 (0.33%) were called active. The list comes from a sample in which actives are over-represented; it also holds similar structures and randomly drawn compounds. Values without a mark were called inactive.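 Rule for the calls: active = at 10 µM dose, activation of 40% or more, normalized to positive control; inactive = the rest.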
assay: PERK-eIF2a-CHOP pathway stimulators – cell-based, CHO-CHOP luciferase reporter, luminescence, uHTS, primary screen (AID 449763); details: UPR activation, at 10 µM, active compounds read high, percent of tunicamycin response over DMSO baseline;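 note: 100% = tunicamycin at 10 µg/mL and 0% = DMSO alone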
Summary of the method: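 Dosing – one dose, 10 µM in 0.5% DMSO · System – CHO-CHOP cells, stable luciferase reporter of PERK-eIF2a-CHOP signalling · Input – 500 cells/well · Control set – tunicamycin 10 µg/mL final as positive, DMSO-only wells as negative · Timing – 6 h compound treatment, 37 °C · Measure – % activation vs tunicamycin · Technique – luminescence read with Steady-Glo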

Row | Compound | activation
1 | Cc1cccc(NC(=O)C2CC(=O)OC23CCCC3)c1 (configuration not stated) | 0.24%
2 | CC(=O)Nc1ccc(Nc2ncnc3c2nnn3Cc2ccccc2Cl)cc1 | -0.872%
3 | Oc1ccc(/C=N/Nc2ccc(C(F)(F)F)cn2)cc1O | 67.4% (active)
4 | Cc1ccc(Nc2nc(N)nc(CN3CCN(Cc4ccccc4)CC3)n2)cc1Cl | 0.453%
5 | C=CCOc1ccc(/C=C2/C(=O)ON=C2C)cc1OCC | 0.964%
6 | COc1ccc(N=C2SC(C(=O)Nc3ccc(F)cc3)CC(=O)N2C)cc1 (configuration not stated) | -0.141%
7 | CSc1ccc(/C=C/C(=O)NC23CC4CC(CC(C4)C2)C3)cc1 | 6.51%
8 | Cc1ccc(Oc2nc(-c3ccccn3)nc3ccccc23)cc1 | 48.5% (active)
9 | Clc1ccc(CN2CCCCCC2)cc1Cl | 0.707%
10 | O=S(=O)(c1ccc(SCc2ccc(Br)cc2)nc1)N1CCOCC1 | 0.334%
11 | OCCNc1nc(Nc2ccc(Cl)c(Cl)c2)nc2ccccc12 | 51.9% (active)
12 | O=C(Nc1ccc(-n2ccnc2P(=O)(O)c2ccccc2)cc1)c1ccccc1Br | -1.3%
13 | O=C(/C=C/c1cccs1)c1cc(Cl)ccc1OC(=O)N1CCOCC1 | 2.72%
14 | CNc1nc(Nc2ccc(C)c(Cl)c2)nc(N)c1[N+](=O)[O-] | 5.39%
15 | CC(=O)Nc1ccc(S(=O)(=O)N2CCC(NC(=O)c3ccccc3)CC2)cc1 | 1.32%
16 | Cc1cccc(NC(=O)c2nc(S(=O)(=O)Cc3ccccc3)ncc2Cl)c1 | -9.27%
17 | Cc1ccc(NC(=O)c2cccs2)cc1S(=O)(=O)N(C)C | 1.35%
18 | CC1(C)CCSC(/C=C/c2ccccc2)=N1 | 57.7% (active)
19 | N#Cc1cccc(NC(=O)COC(=O)c2ccccc2C(=O)c2ccc(Cl)c([N+](=O)[O-])c2)c1 | 105% (active)
20 | CCOc1ccc(N2C(=O)CC(N(CCc3ccc(OC)c(OC)c3)C(=S)Nc3ccccc3)C2=O)cc1 (configuration not stated) | 1.65%
21 | O=C(CCl)Nc1cccc(CP(=O)(c2ccccc2)c2ccccc2)c1 | 60.2% (active)
22 | Cc1ccc(Cc2cnc(NC(=O)/C(C#N)=C/c3ccc(-c4cccc([N+](=O)[O-])c4)o3)s2)cc1 | 73.3% (active)
23 | N#Cc1ccc(Oc2cc(C(F)(F)F)nc(-c3ccccn3)n2)cc1 | -0.253%
24 | COc1cc(NC(=O)c2cncc(-c3ccc(C#N)cc3)c2)cc(C(=O)Nc2cccc(C(F)(F)F)c2)c1 | 73.6% (active)
25 | Cn1cccc1/C=N/NC(=O)c1ccc(OC(F)(F)C(F)F)cc1 | 2.77%

Row | Compound | activation
26 | CC(=O)NNC1=Nc2ccccc2N(C)C(C)C1 (configuration not stated) | 1.41%
27 | COC(=O)c1ccc(C(=O)NC2CC(C)(C)Cc3c2cnn3-c2ccc(F)cc2)nc1 (configuration not stated) | 0.891%
28 | CC1CC2=C(CC1/C=N/NC(N)=S)C(C)(C)CCC2 (configuration not stated) | 67.6% (active)
29 | NC(=O)C1CCN(C(=O)COc2ccc3c4c(c(=O)oc3c2)CCC4)CC1 | 1.77%
30 | COc1ccc(Cl)cc1S(=O)(=O)N1CCN(CC(=O)C(C)(C)C)CC1 | -1.27%
31 | Cc1cccc(NC(=O)CN2CCN(C(=O)C3CCN(C(=O)/C=C/c4ccccc4)CC3)CC2)c1C | 0.754%
32 | CCc1ccccc1NC(=O)[C@@H]1CCC(=O)N1C1OC(=O)c2c1ccc(OC)c2OC (some centres not stated) | -1.13%
33 | CCOc1ccc(C(C)C)cc1S(=O)(=O)n1nc(C)cc1C | -3.09%
34 | CCN(C(=O)COC(=O)/C=C/c1nc2ccccc2s1)C1CCS(=O)(=O)C1 (configuration not stated) | 0.0282%
35 | Cc1ccc(Nc2nc(N)nc(CSc3nnc(C)s3)n2)cc1 | 4.12%
36 | Cc1cccc(C)c1NC(=O)C(Cl)C(=O)c1ccccc1 (configuration not stated) | 52.9% (active)
37 | CCOC(=O)/C=c1\s/c(=C\c2ccc(C#N)cc2)c(=O)n1CC(=O)Nc1cccc(C)c1C | 75.5% (active)
38 | Cc1cc(N/N=C\c2ccc(Br)cc2)nc(-n2nc(C)cc2C)n1 | 49.5% (active)
39 | CCOc1cc(/C=N/NC(=O)c2ccc(CSc3nncn3C)cc2)ccc1OCC(=O)N1CCOCC1 | 0.857%
40 | CS(=O)(=O)c1ccc(C(=O)OCC(=O)NNC(=O)COc2ccc(Cl)cc2)cc1 | -0.907%
41 | Cn1cc(CN2CCC(C(O)CCc3ccccc3)CC2)c(-c2ccccc2F)n1 (configuration not stated) | -1.46%
42 | O=[N+]([O-])c1ccc(C=Nc2ccc(Cl)cc2Cl)s1 | 112% (active)
43 | CCOc1ccccc1CN1CCN(C2CCC2)CC1CCO (configuration not stated) | 1.34%
44 | Cc1ccc(S(=O)(=O)CCC(=O)OCc2ccccc2)cc1 | 0.112%
45 | CSc1nnc(NC(=O)c2nc(S(=O)(=O)Cc3ccc(C)cc3)ncc2Cl)s1 | 72.6% (active)
46 | CC(CCn1cccn1)NC(=O)CCc1nnc(CCc2ccccc2)o1 (configuration not stated) | -1.47%
47 | O=C(Nc1ccc(S(=O)(=O)N2CCOCC2)cc1)c1ccc2ncsc2c1 | 2.81%
48 | COc1ccc(C(=O)NCC2CCCN2S(=O)(=O)c2cccs2)cc1OC (configuration not stated) | 11.9%
49 | COc1ccc(NC(=O)c2nc(-n3nc(C)cc3C)ccc2Cl)cc1Cl | -0.184%
50 | COc1ccc(OC)c(-c2csc(NC(=O)C3=NNC(=O)CC3)n2)c1 | -1.74%

Row | Compound | activation
51 | O=C(NCCc1ccc(Cl)cc1)c1cccc(N2CCCC2=O)c1 | 54.4% (active)
52 | COc1ccc(C(=O)CSc2nnnn2C)c(OC)c1 | 0.876%
53 | Cc1ccc(NC(=S)NCCc2ccc(Cl)cc2)c(C)c1 | 1.96%
54 | Cc1cc(NC(=O)CS(=O)(=O)c2cn(C)c3ccccc23)no1 | 1.58%
55 | COc1cc(/C=C2/C(=O)ON=C2C)ccc1OCc1ccccc1F | 66.3% (active)
56 | O=C(N/N=C/c1ccc(O)c(O)c1)C1c2ccccc2Oc2ccccc21 | 3.18%
57 | CC(C)CC(=O)N1CCC(O)(CS(=O)(=O)Cc2ccccc2)CC1 | -0.00639%
58 | c1ccc(-c2ccc(OCCN3CCOCC3)cc2)cc1 | 5.5%
59 | CN1CCC(=NNC(=O)c2ccc(N(Cc3ccc(Cl)cc3)S(C)(=O)=O)cc2)CC1 | 0.73%
60 | CC1CCCCC1NC(=O)CSc1nnc(-c2ccncc2)n1CCCN(C)C (configuration not stated) | -1.77%
61 | C[C@@H]1C[C@@H]2O[C@H]2/C=C\C=C\C(=O)Cc2c(Cl)c(O)cc(O)c2C(=O)O1 | 145% (active)
62 | COC(=O)c1sccc1NN1C(=O)c2ccccc2C1=O | -0.357%
63 | CC(C)(C)C(=O)OCc1nc(-c2ccc(O)c(O)c2)cs1 | 170% (active)
64 | O=C(CCC(=O)n1ncc2ccccc21)NCc1ccccc1Cl | -0.158%
65 | Cc1cccc(C(=O)N2CCCC(Nc3ccc(C(C)C)cc3)C2)n1 (configuration not stated) | 0.069%
66 | Nc1nc(CC(=O)CSc2ccc(Cl)cc2)nc(Nc2ccc(F)cc2)n1 | 42.4% (active)
67 | CCc1noc(C)c1C(=O)NNC(=O)c1ccc(F)cc1 | -0.408%
68 | CCCc1nn(C)c2c(=O)[nH]c(-c3cc(S(N)(=O)=O)ccc3OCC)nc12 | 0.336%
69 | CN(C)c1ccc(/C=N/Nc2cc(N3CCOCC3)nc(N3CCOCC3)n2)cc1 | -1.02%
70 | COc1ccc(-c2cc(C(F)(F)F)nc(S(C)(=O)=O)n2)cc1OC | 106% (active)
71 | CC(C)(C)n1nc(Cc2cccc3ccccc23)c(C#N)c1N | 0.111%
72 | COc1cc(/C=C2/C(=O)ON=C2C)ccc1OCc1cccc(F)c1 | 30.3%
73 | Cc1ccc(C(=O)Cc2nnc(C)s2)cc1 | 1.29%
74 | O=C(CC(NCCN1CCOCC1)C(=O)O)Nc1cccc(Cl)c1 (configuration not stated) | -1.8%
75 | CCOCCc1nn2c(=O)cc(CSCC(=O)Nc3cccc(C)c3C)nc2s1 | -1.45%

Row | Compound | activation
76 | CCn1c(/C=C/c2ccc([N+](=O)[O-])o2)nc2ccccc2c1=O | 71.3% (active)
77 | COc1ccc(OC)c(-c2csc(NC(=O)COC(=O)C3CC3)n2)c1 | 1.31%
78 | COc1ccc(N2CC(NS(=O)(=O)c3ccc4ccccc4c3)CC2=O)cc1 (configuration not stated) | -0.659%
79 | COc1ccc(S(=O)(=O)N2CCOCC2)cc1NC(=O)CSc1ncnc2ccccc12 | -1.54%
80 | O=C(NC1CCN(Cc2ccccc2)CC1)c1ccc(Oc2cc(Cl)cc(Cl)c2)o1 | 0.679%
81 | Cc1c(NC(=O)CSc2nnc(-c3cccnc3)n2N)c(=O)n(-c2ccccc2)n1C | 0.658%
82 | Cc1ccc2cc3cc(C(=O)N4CCCCCC4)oc3nc2c1 | 0.396%
83 | COc1ccc(OC)c(Nc2nc(-c3ccc(O)c(O)c3)cs2)c1 | 74.3% (active)
84 | CC(=O)c1ccc(Oc2cc(C)nc(-n3nc(C)cc3C)n2)cc1 | -1.17%
85 | COc1ccc(C(=O)N2CCC(C(=O)Nc3ccc(C)cc3)CC2)cc1 | -0.572%
86 | O=C(c1c(F)cccc1F)N1CCN(S(=O)(=O)c2ccc3c(c2)OCCO3)CC1 | 2.02%
87 | CCOc1ccccc1C1CC(c2cccc(NS(C)(=O)=O)c2)=NN1C(=O)c1ccccc1 (configuration not stated) | 1.22%
88 | CCN(CC)C(=O)Cn1cc(S(=O)(=O)CC(=O)NCc2ccc3c(c2)OCO3)c2ccccc21 | -0.829%
89 | O=C(CSc1nnc(SCc2ccc(F)cc2)s1)Nc1ccc(C(=O)O)cc1 | -2.09%
90 | CN1CCNC(=O)C1CC(=O)N1CC=C(c2ccc(F)cc2)CC1 (configuration not stated) | -1.29%
91 | C=Cn1c(C(=O)O)ccc1-c1ccc(OC)cc1 | -1.21%
92 | CC1(C(=O)N/N=C/c2cc3c(cc2Br)OCO3)CC1(Br)Br (configuration not stated) | 1.01%
93 | CCn1c(SCC(=O)Nc2cc(C)ccc2C)nnc1-c1cnccn1 | -1.53%
94 | CCOc1ccc(NC(=O)c2nc(SCC)ncc2Cl)cc1 | 0.746%
95 | CCCN(CCC)C(=S)Nc1cc(C(=O)OC)ccc1C(=O)OC | 2.25%
96 | Nc1nc(SCC(=O)NN(c2ccccc2)c2ccccc2)n[nH]1 | -0.687%
97 | CC(C)CCNC(=O)Cn1c(=O)oc2cc(S(=O)(=O)N3CC(C)CC(C)C3)ccc21 (configuration not stated) | 0.0919%
